ChEMBL document CHEMBL1128248, “C-9 and N-substituted analogs of cis-(3aR)-(-)-2,3,3a,4,5,9b-hexahydro-3- propyl-1H-benz[e]indole-9-carboxamide: 5-HT1A receptor agonists with various degrees of metabolic stability” (J Med Chem, 1995)
pKi: −log10 of the molar value. The source made the active and inactive calls. No cut-off for these calls is given here.

Columns and labels:
[1] = biological target: T1, 5-hydroxytryptamine receptor 1A (Rattus norvegicus, UniProt P19327); assay: In vitro displacement of radioactively labeled ligand [3H]8-OH-DPAT from 5-hydroxytryptamine 1A receptor site in CHO cells; assay type: cell-based
T1 sequence (P19327 whole entry): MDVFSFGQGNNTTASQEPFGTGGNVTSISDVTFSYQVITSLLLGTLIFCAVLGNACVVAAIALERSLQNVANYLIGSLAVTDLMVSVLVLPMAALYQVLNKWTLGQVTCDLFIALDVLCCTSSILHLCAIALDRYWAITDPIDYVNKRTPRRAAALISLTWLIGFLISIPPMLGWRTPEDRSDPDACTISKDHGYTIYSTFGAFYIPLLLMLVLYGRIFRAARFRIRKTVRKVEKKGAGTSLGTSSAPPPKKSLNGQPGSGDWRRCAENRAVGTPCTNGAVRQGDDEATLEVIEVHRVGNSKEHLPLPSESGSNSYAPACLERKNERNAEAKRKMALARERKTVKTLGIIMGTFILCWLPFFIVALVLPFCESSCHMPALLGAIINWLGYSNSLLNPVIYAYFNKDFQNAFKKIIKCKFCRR

D(2) dopamine receptor = D(2) dopamine receptor (Rattus norvegicus, UniProt P61169); assay: Displacement of [3H]U-86170 from Dopamine receptor D2
D(2) dopamine receptor, sequence (P61169 whole entry): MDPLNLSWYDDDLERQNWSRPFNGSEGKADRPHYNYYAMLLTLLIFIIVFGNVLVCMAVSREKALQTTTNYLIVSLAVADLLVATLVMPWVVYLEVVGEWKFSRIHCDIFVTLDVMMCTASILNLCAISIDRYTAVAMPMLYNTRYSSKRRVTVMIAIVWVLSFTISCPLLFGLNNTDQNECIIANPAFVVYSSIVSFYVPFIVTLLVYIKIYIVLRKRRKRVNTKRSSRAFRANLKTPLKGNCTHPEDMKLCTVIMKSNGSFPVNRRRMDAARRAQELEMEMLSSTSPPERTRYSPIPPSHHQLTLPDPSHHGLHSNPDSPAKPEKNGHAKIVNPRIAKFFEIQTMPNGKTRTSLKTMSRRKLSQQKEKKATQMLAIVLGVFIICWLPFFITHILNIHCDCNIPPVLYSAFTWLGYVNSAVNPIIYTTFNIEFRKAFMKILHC
Summary of the method: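 Competition binding at cloned D2 receptors expressed in CHO-K1 cells, using the agonist [3H]U86170 (62 Ci/mmol, 2 nM) against 11 dilutions of test compound. IC50 was fitted to a one-site model by nonlinear least squares. Ki was obtained with the Cheng–Prusoff equation.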

Rattus norvegicus [2] = assay: In vivo effects on DA (dopamine) synthesis in corps striatum was reported after subcutaneous administration to reserpinized rats; inactive at a dose of 50; assay type: functional, organism-based
Summary of the method: (§1)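 Male Sprague–Dawley rats (200–300 g) given reserpine 5 mg/kg sc 18 h before; compounds sc in neck region, 5 mL/kg. DOPA accumulation in striatum or cortex measured by HPLC with electrochemical detection.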

Rattus norvegicus [3] = assay: (§2) 5-HTP accumulation in limbic system was determined in vivo; assay type: functional
Summary of the method: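 Male Sprague–Dawley rats (200–300 g) pretreated with reserpine 5 mg/kg sc 18 h beforehand; test drug given sc in neck, 5 mL/kg, neutral pH. 5-HTP in limbic system measured by HPLC with electrochemical detection.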

Rattus norvegicus [4] = assay: in vivo effects on DA (dopamine) synthesis in cortex was reported after subcutaneous administration to reserpinized rats; inactive at a dose of 50; assay type: functional, organism-based; summary of the method: as §1
Rattus norvegicus [5] = species on record: Rattus norvegicus; assay: (§3) In vitro metabolic stability of the test compound was evaluated after incubation in the presence of freshly isolated rat hepatocytes; assay type: functional, Hepatocyte; set-up: reference not given here
Summary of the method: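 Rat hepatocytes were isolated by modified collagenase perfusion and incubated as suspensions (5 million cells/mL) with each compound at three concentrations. Parent loss was followed by HPLC. Initial rates gave apparent Vmax and Km by direct linear plot, with CLint = Vmax/Km. Stability is expressed relative to a reference compound incubated at the same time.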

Rattus norvegicus [6] = assay: postsynaptic effects was assessed by the increase in the locomotor activity (reversal of reserpine induced hypokinesia) during a 30 min period after subcutaneous administration using photocell motility meters at the dose of 50(micro M/kg); assay type: ADME, organism-based; settings: in vivo, sc, 0.5 h
Summary of the method: (§4)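 Reserpine 5 mg/kg sc was given 18 h before testing to male Sprague–Dawley rats. Test drug was given sc in the neck, and rats were placed singly in photocell motility meters. Accumulated counts were recorded over 30 min (mean, n = 4), with gross behaviour observed throughout. Student's t test was applied.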

Rattus norvegicus [7] = species on record: Rattus norvegicus; assay: as §3; assay type: ADME, Hepatocyte
Summary of the method: (§5)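 Rat hepatocytes were prepared by a modified collagenase perfusion method. Each compound was incubated at three concentrations in suspension at 5 million cells/mL. Initial rates were analysed by direct linear plot to give apparent Vmax and Km, and CLint = Vmax/Km. Rates were measured by HPLC and expressed relative to a reference compound incubated at the same time.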

Rattus norvegicus [8] = assay: In vivo effects on DA (dopamine) synthesis in corps striatum was reported after subcutaneous administration to reserpinized rats; inactive at a dose of 12.5; assay type: functional, organism-based; summary of the method: as §1
Rattus norvegicus [9] = assay: in vivo effects on DA (dopamine) synthesis in cortex was reported after subcutaneous administration to reserpinized rats; inactive at a dose of 12.5; assay type: functional, organism-based; summary of the method: as §1
Rattus norvegicus [10] = assay: uM/kg); assay type: ADME, organism-based; settings: in vivo
Summary of the method: (§6)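 Male Sprague–Dawley rats got reserpine 5 mg/kg sc in the neck 18 h before testing. Compound was given sc in the neck (5 mL/kg), and rats were placed singly in photocell motility meters. Accumulated counts were recorded over 30 min, mean ± SEM, n = 4, with Student's t test against reserpinized controls. Testing ran 9 a.m.–1 p.m.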

Rattus norvegicus [11] = species on record: Rattus norvegicus; assay: In vitro metabolic stability of the test compound was evaluated after incubation in the presence of freshly isolated rat hepatocytes; Metabolic stability NT = not tested; assay type: functional, Hepatocyte; summary of the method: as §5
Rattus norvegicus [12] = assay: postsynaptic effects was assessed by the increase in the locomotor activity (reversal of reserpine induced hypokinesia) during a 30 min period after subcutaneous administration using photocell motility meters at dose of 12.5 (uM /kg); assay type: functional; summary of the method: as §6
Rattus norvegicus [13] = assay: postsynaptic effect was assessed by the increase in the locomotor activity (reversal of reserpine induced hypokinesia) during a 30 min period after subcutaneous administration using photocell motility meters at the dose of 3.1 uM/kg; assay type: ADME, organism-based; settings: in vivo, sc, 0.5 h; summary of the method: as §4
Rattus norvegicus [14] = assay: as §2; assay type: functional; remark: listed apart in the source
Summary of the method: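 Male Sprague–Dawley rats (200–300 g), pretreated with reserpine 5 mg/kg sc 18 h before. Test drug given sc. 5-HTP measured in limbic brain tissue by HPLC with electrochemical detection. Dose–response curves were built from four to six dose levels (n = 4) for each substance and brain area. ED50 reported in μmol/kg sc.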

Rattus norvegicus [15] = assay: in vivo effects on DA (dopamine) synthesis in cortex was reported after subcutaneous administration to reserpinized rats; inactive at a dose of 3.1; assay type: functional, organism-based
Rattus norvegicus [16] = assay: In vivo effects on DA (dopamine) synthesis in corps striatum was reported after subcutaneous administration to reserpinized rats; inactive at a dose of 3.1; assay type: functional, organism-based

Row | Structure (SMILES) | pKi [1] | pKi (D(2) dopamine receptor) | Metabolic stability (Rattus norvegicus [5]) | other results
1 | FCCCN1CC[C@H]2c3c(Br)cccc3CC[C@H]21 | 8.33 | 7.33 | – | –
2 | NC(=O)c1cccc2c1[C@@H]1CCN(CC3CC3)[C@@H]1CC2 | 8.08 | < 6.00 | 0.5 | ED50 (Rattus norvegicus [2]): inactive; ED50 (Rattus norvegicus [3]): 1 µmol/kg; ED50 (Rattus norvegicus [4]): inactive; Locomotor activity (Rattus norvegicus [6]): 32
3 | NC(=O)c1cccc2c1[C@@H]1CCN(CCCCl)[C@@H]1CC2 | 7.82 | < 6.00 | – | Metabolic stability (Rattus norvegicus [7]): 0.22
4 | C=CCN1CC[C@H]2c3c(Br)cccc3CC[C@H]21 | 9.00 | 8.49 | – | –
5 | C=CCN1CC[C@H]2c3c(cccc3C(N)=O)CC[C@H]21 | 8.82 | < 6.00 | 1 | ED50 (Rattus norvegicus [8]): inactive; ED50 (Rattus norvegicus [3]): 0.04 µmol/kg; ED50 (Rattus norvegicus [9]): inactive; Locomotor activity (Rattus norvegicus [10]): 215
6 | CC(C)=CCN1CC[C@H]2c3c(cccc3C(N)=O)CC[C@H]21 | 6.57 | < 6.00 | – | Metabolic stability (Rattus norvegicus [11]): 0
7 | C#CCN1CC[C@H]2c3c(cccc3C(N)=O)CC[C@H]21 | 7.32 | < 6.00 | 0.37 | –
8 | CCCN1CC[C@H]2c3c(cccc3C(N)=O)CC[C@H]21 | 8.72 | < 5.79 | 1 | ED50 (Rattus norvegicus [2]): inactive; ED50 (Rattus norvegicus [3]): 0.28 µmol/kg; ED50 (Rattus norvegicus [4]): inactive; Locomotor activity (Rattus norvegicus [12]): 249
9 | C=CCCN1CC[C@H]2c3c(Br)cccc3CC[C@H]21 | 7.47 | 7.26 | – | –
10 | COCCN1CC[C@H]2c3c(Br)cccc3CC[C@H]21 | 7.01 | 6.60 | – | –
11 | CCN1CC[C@H]2c3c(Br)cccc3CC[C@H]21 | 7.96 | 7.47 | – | –
12 | CCCN1CC[C@H]2c3c(cccc3C(=O)C(C)C)CC[C@H]21 | 8.92 | 7.21 | 0.8 | Locomotor activity (Rattus norvegicus [13]): 450; ED50 (Rattus norvegicus [14]): 0.025 µmol/kg; ED50 (Rattus norvegicus [15]): inactive; ED50 (Rattus norvegicus [16]): inactive
13 | NC(=O)c1cccc2c1[C@@H]1CCN(CCCF)[C@@H]1CC2 | 8.41 | < 6.00 | 0.68 | –
14 | CC(C)CN1CC[C@H]2c3c(cccc3C(N)=O)CC[C@H]21 | 7.38 | < 6.00 | 0.23 | –
15 | C=CCCN1CC[C@H]2c3c(cccc3C(N)=O)CC[C@H]21 | 7.09 | < 6.00 | 0.33 | –
16 | CN1CC[C@H]2c3c(cccc3C(N)=O)CC[C@H]21 | – | < 6.00 | 4.9 | ED50 (Rattus norvegicus [2]): inactive; ED50 (Rattus norvegicus [3]): 17.6 µmol/kg; ED50 (Rattus norvegicus [4]): inactive; Locomotor activity (Rattus norvegicus [6]): 23
